Measured values reported in ChEMBL document CHEMBL2062426 (J Med Chem, 2012).

Columns and labels:
Neutrophil collagenase = Neutrophil collagenase (Homo sapiens, UniProt P22894); assay: Inhibition of MMP8 using (7-methoxycoumarin-4-yl)acetyl-Pro-Leu-Gly-Leu-(3-(2,4-dinitrophenyl)-L-2,3-diaminopropionyl)Ala-Arg-NH2 as substrate incubated for 30 mins prior to substrate addition measured for 10 mins by fluorometry
Method in brief: (§1)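 Activated MMP-8 or MMP-9 (2 nM) was preincubated with inhibitor (10 pM–1 mM) in 50 mM Tris-HCl pH 7.5 with 0.2 M NaCl, 5 mM CaCl2, 20 μM ZnSO4 and 0.05% Brij 35 at 37 °C for 30 min. Fluorogenic substrate (10 μL of 50 μM into 90 μL) was then added. Rates from the first 10 min were plotted against inhibitor concentration, and values are the mean of three experiments.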

Collagenase 3 = Collagenase 3 (Homo sapiens, UniProt P45452); assay: Inhibition of MMP13 using (7-methoxycoumarin-4-yl)acetyl-Pro-Leu-Gly-Leu-(3-(2,4-dinitrophenyl)-L-2,3-diaminopropionyl)Ala-Arg-NH2 as substrate incubated for 30 mins prior to substrate addition measured for 10 mins by fluorometry
[1] = molecular target: 72 kDa type IV collagenase (Homo sapiens, UniProt P08253); assay: Inhibition of MMP2 using (7-methoxycoumarin-4-yl)acetyl-Pro-Leu-Gly-Leu-(3-(2,4-dinitrophenyl)-L-2,3-diaminopropionyl)Ala-Arg-NH2 as substrate incubated for 30 mins prior to substrate addition measured for 10 mins by fluorometry
72 kDa type IV collagenase, sequence (P08253 whole entry): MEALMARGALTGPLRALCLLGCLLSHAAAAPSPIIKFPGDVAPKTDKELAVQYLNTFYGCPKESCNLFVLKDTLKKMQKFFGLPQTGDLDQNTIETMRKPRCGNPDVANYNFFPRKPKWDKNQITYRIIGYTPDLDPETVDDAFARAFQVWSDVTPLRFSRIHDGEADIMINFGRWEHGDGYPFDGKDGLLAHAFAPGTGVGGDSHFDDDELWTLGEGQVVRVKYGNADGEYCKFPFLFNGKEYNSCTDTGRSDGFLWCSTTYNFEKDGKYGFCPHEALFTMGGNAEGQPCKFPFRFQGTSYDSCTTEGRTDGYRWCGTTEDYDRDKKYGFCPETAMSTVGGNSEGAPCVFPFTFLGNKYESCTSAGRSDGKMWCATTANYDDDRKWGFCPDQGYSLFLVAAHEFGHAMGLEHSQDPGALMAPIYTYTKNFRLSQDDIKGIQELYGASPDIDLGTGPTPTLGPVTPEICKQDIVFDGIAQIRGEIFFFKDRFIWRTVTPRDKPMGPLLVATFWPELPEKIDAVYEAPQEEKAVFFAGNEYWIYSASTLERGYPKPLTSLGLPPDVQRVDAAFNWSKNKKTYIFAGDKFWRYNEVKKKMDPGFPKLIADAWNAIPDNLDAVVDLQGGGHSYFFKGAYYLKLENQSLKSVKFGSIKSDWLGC

[2] = molecular target: Matrix metalloproteinase-9 (Homo sapiens, UniProt P14780); assay: Inhibition of MMP9 using (7-methoxycoumarin-4-yl)acetyl-Pro-Leu-Gly-Leu-(3-(2,4-dinitrophenyl)-L-2,3-diaminopropionyl)Ala-Arg-NH2 as substrate incubated for 30 mins prior to substrate addition measured for 10 mins by fluorometry; method in brief: as §1
Matrix metalloproteinase-9, sequence (P14780 whole entry): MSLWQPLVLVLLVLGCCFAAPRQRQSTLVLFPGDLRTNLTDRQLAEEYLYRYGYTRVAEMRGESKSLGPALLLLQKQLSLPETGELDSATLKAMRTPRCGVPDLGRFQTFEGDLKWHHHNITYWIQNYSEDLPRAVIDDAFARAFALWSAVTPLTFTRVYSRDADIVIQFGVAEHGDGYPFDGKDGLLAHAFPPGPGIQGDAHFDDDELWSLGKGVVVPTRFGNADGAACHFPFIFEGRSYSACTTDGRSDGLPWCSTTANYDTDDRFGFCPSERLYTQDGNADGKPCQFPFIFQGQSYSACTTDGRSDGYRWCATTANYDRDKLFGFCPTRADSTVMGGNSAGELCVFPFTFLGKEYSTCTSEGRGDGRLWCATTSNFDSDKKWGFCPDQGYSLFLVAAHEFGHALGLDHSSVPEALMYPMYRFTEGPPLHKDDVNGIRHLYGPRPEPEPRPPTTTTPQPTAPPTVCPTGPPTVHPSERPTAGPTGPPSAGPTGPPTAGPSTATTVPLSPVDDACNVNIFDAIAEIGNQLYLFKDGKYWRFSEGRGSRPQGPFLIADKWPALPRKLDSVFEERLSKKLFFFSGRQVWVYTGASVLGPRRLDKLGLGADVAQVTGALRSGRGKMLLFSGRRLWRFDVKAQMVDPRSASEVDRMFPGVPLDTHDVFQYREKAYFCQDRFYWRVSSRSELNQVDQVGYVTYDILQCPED

Neutrophil collagenase, sequence (P22894 whole entry): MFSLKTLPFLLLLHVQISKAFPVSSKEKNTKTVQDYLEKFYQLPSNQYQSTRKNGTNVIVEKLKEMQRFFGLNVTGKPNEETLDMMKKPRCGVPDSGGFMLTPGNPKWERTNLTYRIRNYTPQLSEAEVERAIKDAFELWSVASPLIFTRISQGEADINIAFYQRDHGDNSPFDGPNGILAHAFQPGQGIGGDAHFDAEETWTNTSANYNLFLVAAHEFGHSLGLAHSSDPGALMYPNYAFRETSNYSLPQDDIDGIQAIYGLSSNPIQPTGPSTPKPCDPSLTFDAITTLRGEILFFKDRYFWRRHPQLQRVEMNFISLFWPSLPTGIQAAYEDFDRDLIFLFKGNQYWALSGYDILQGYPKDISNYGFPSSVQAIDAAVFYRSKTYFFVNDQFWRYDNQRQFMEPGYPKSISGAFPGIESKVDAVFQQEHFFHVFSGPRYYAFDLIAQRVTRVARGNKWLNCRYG

SMILES | IC50 (Neutrophil collagenase) [nM] | IC50 (Collagenase 3) [nM] | IC50 [1] [nM] | IC50 [2] [nM]
COc1ccc(S(=O)(=O)N(Cc2cn([C@@H]3O[C@H](CO)[C@@H](O)[C@H](O)[C@H]3F)nn2)[C@@H](C(=O)NO)C(C)C)cc1 | 0.5 | 0.5 | 0.2 | 0.6
COc1ccc(S(=O)(=O)N(Cc2cn(CCOCCOCCOCCn3cc(CN([C@@H](C(=O)NO)C(C)C)S(=O)(=O)c4ccc(OC)cc4)nn3)nn2)[C@@H](C(=O)NO)C(C)C)cc1 | > 100000 | > 100000 | > 100000 | > 100000
